{"source": "paper PMC3058505", "about": "(Hepatology (Baltimore, Md.), 2010)", "key": {"replicon cells": {"system": "replicon cells", "test": "Proliferation and cytotoxicity assays", "format": "cell-based, human", "details": "medium containing 5 or 10% FBS"}, "[1]": {"system": "HCV NS5A and core protein in NS or FL replicons", "test": "Western blot of HCV proteins in NS and FL replicons", "format": "cell-based, hepatitis C virus", "details": "biliverdin 20 µM, BR 200 µM or FeCl2 100 µM for 24 h; both replicon lines", "summary_of_the_method": "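Log-phase NS (Huh5-15) or FL (Huh7.5 Con1) replicon cells were treated for 24 h. BV and BR were dissolved in 0.2 N NaOH, with vehicle controls. Cells were then lysed and analysed by Western blot with enhanced chemiluminescence detection. Band intensities were quantified by densitometry.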"}, "[2]": {"system": "HCV replication in Huh5-15NS replicon", "test": "HCV replication in non-structural", "format": "cell-based, hepatitis C virus", "details": "for Relative [HCV] [ΔCΤ]: Huh5-15NS, control = 1.0", "summary_of_the_method": "(§1)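 Log-phase replicon cells were incubated overnight with hemin (0, 5, 10 or 20 µM) or control vehicle. Cells were Huh7.5FL (full-length Con1) or Huh5-15NS (subgenomic). Relative HCV RNA was found by real-time RT-PCR with the comparative cycle threshold (ΔCT) method and normalised to vehicle control = 1.0. Each value is the mean of four determinations.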"}, "[3]": {"system": "HCV replication in Huh7.5FL Con1 replicon", "test": "HCV replication in full-length", "format": "cell-based, hepatitis C virus", "details": "for Relative [HCV] [ΔCΤ]: Huh7.5FL, control = 1.0", "summary_of_the_method": "as §1"}, "[4]": {"molecular_target": "HCV NS3/4A protease (recombinant) (Hepatitis C virus genotype 1b, UniProt O92972)", "sequence (O92972 1013-1207, looked up, natural form)": "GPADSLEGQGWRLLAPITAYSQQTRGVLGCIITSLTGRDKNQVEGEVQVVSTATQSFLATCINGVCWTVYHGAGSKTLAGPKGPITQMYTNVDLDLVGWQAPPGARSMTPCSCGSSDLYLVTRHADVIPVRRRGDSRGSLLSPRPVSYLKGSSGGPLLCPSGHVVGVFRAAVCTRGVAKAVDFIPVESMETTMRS", "test": "SensoLyte 620 HCV Protease Assay with recombinant NS3/4A protease", "format": "biochemical"}, "[5]": {"system": "J6/JFH infectious HCV in Huh7.5 cells", "test": "J6/JFH HCV infection of Huh7.5 cells", "format": "cell-based, hepatitis C virus", "details": "BV 20–200 µM, 72 h; HCV polyvalent sera immunoreactivity and HCV RNA", "summary_of_the_method": "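Huh7.5 cells were inoculated with infectious J6/JFH HCV and passed. They were then treated with BV at 0, 20 or 200 µM for 72 h. Cells were fixed in absolute methanol, washed in PBS and stained with genotype 2A polyvalent human serum. Detection used an anti-human alkaline phosphatase conjugate and photomicroscopy. HCV RNA was measured by ΔCT real-time RT-PCR, 3–5 determinations per group, mean ± SEM.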"}, "[6]": {"molecular_target": "endogenous NS3/4A protease from replicon microsomes (Hepatitis C virus genotype 1b, UniProt Q9WMX2)", "sequence (Q9WMX2 1027-1657)": "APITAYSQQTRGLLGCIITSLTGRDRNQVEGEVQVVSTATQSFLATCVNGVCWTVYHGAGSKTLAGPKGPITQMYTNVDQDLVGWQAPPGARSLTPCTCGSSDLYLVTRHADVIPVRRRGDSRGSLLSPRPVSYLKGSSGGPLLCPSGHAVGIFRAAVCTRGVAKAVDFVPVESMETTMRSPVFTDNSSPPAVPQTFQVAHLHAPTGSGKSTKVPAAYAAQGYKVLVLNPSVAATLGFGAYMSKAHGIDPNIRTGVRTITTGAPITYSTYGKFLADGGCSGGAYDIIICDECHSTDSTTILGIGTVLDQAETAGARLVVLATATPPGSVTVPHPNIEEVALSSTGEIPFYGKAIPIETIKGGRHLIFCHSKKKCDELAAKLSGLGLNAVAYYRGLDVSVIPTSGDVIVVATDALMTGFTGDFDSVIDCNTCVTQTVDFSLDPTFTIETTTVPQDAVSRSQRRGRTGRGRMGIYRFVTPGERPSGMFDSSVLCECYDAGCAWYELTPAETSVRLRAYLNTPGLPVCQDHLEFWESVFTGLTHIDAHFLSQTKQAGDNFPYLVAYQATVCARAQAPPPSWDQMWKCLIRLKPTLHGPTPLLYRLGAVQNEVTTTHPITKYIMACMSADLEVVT", "sequence (Q9WMX2 1658-1711)": "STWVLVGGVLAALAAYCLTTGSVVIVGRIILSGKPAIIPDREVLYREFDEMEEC", "format": "biochemical"}, "[7]": {"system": "HCV replication in FL or NS replicons", "format": "cell-based, hepatitis C virus", "details": "50 or 100 µM BV overnight with α-interferon", "summary_of_the_method": "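Cell lines were Huh7.5 cells with full-length Con1 replicons (FL) and Huh5-15 cells with subgenomic replicons (NS). They received α-interferon alone or with BV. BV was dissolved in 0.2 N NaOH, and controls got the same NaOH volume. HCV RNA was measured by real-time RT-PCR using the comparative cycle threshold (ΔCT) method. Values are mean ± SEM of 3 determinations per point.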"}}, "note": "pKi: −log10 of the molar value. Where a name gives a salt, the structure may show the parent alone.", "data": [{"molecule": "C=CC1=C(C)/C(=C/c2[nH]c(Cc3[nH]c(/C=C4\\NC(=O)C(C)=C4C=C)c(C)c3CCC(=O)O)c(CCC(=O)O)c2C)NC1=O", "note": "[BR, bilirubin]", "values": [{"measurement": "Effect on cellular proliferation or toxicity", "setting": "replicon cells", "value": "no effect"}, {"measurement": "Effect on HCV protein expression by Western blot", "setting": "[1]", "value": "decreased NS5A"}]}, {"molecule": "hemin [Heme]", "values": [{"measurement": "Relative [HCV] [ΔCΤ]", "setting": "[2]; heme 5 uM overnight", "value": 0.27}, {"measurement": "Relative [HCV] [ΔCΤ]", "setting": "[2]; heme 10 uM overnight", "value": 0.09}, {"measurement": "Relative [HCV] [ΔCΤ]", "setting": "[2]; heme 20 uM overnight", "value": 0.03}, {"measurement": "Lowest level at which antiviral effect is apparent", "setting": "[2]; NS replicon, overnight incubation with hemin", "value": 5, "unit": "µM"}, {"measurement": "Lowest level at which antiviral effect is apparent", "setting": "[3]; FL replicon, overnight incubation with hemin", "value": 5, "unit": "µM"}, {"measurement": "Relative [HCV] [ΔCΤ]", "setting": "[3]; heme 5 uM overnight", "value": 0.22}, {"measurement": "Relative [HCV] [ΔCΤ]", "setting": "[3]; heme 10 uM overnight", "value": 0.08}, {"measurement": "Relative [HCV] [ΔCΤ]", "setting": "[3]; heme 20 uM overnight", "value": 0.04}]}, {"molecule": "C=CC1=C(C)/C(=C/C2=NC(=C\\c3[nH]c(/C=C4\\NC(=O)C(C)=C4C=C)c(C)c3CCC(=O)O)/C(CCC(=O)O)=C2C)NC1=O", "note": "[Biliverdin, biliverdin-IX-α hydrochloride]", "values": [{"measurement": "pKi", "setting": "[4]", "value": 6.22}, {"measurement": "Mode of inhibition of NS3/4A protease", "setting": "[4]; Lineweaver-Burk plots", "value": "mixed competitive and non-competitive inhibition"}, {"measurement": "Effect of BV combined with #25346 on protease activity", "setting": "[4]; assays in the presence of both BV and #25346", "value": "additive effect"}, {"measurement": "Effect on Huh7.5 cell infection with J6/JFH", "setting": "[5]", "value": "markedly decreased"}, {"measurement": "Inhibition of endogenous NS3/4A protease", "setting": "[6]", "value": "potently inhibited"}, {"measurement": "Effect on cellular proliferation or toxicity", "setting": "replicon cells", "value": "no effect"}, {"measurement": "Effect on HCV protein expression by Western blot", "setting": "[1]", "value": "decreased NS5A"}, {"measurement": "Effect on α-interferon antiviral activity", "setting": "[7]", "value": "clear additive effect"}]}, {"molecule": "[Cl][Fe][Cl]", "note": "[FeCl2]", "values": [{"measurement": "Effect on HCV protein expression by Western blot", "setting": "[1]", "value": "decreased NS5A and core protein"}]}]}
